Measured values of several laboratories.
PDGFRB: Platelet-derived growth factor receptor beta (PDGFRB, Homo sapiens, UniProt P09619)
DYRK1A: Dual specificity tyrosine-phosphorylation-regulated kinase 1A (DYRK1A, Homo sapiens, UniProt Q13627)

Nc1ncnc2c1ncn2[C@@H]1O[C@H](COP(=O)(O)OP(=O)(O)O)[C@@H](O)[C@H]1O — Km (Inositol-tetrakisphosphate 1-kinase (Homo sapiens, UniProt Q13572); enzyme activity, substrate): 1.5 µM
C1=C/COCc2cc(ccc2OCCN2CCCC2)Nc2nccc(n2)-c2cccc(c2)COC/1 — remaining binding (PDGFRB; binding; 0.1 µM): 32%
CN(C)CCOC(=O)COc1ccc(Cl)cc1 — inhibition (Alpha-1D adrenergic receptor (ADRA1D, Homo sapiens, UniProt P25100); ligand displacement, radioligand; 1 µM, cell membranes): 0%
CCCCC(=O)Nc1ccc(-c2ccc3ncn(CCC)c(=O)c3c2)cn1 — remaining binding (Serine/threonine-protein kinase 25 (STK25, Homo sapiens, UniProt O00506); binding, competition with immobilised ligand; 0.5 µM): 85%
COc1ccc2oc(-c3ccc4nc(N)oc4c3)c/c(=N\c3ccccc3NC(=O)CCN)c2c1 — remaining binding (PDGFRB; binding; 1 µM): 107%
NC/C(=C\F)COc1cccc(Cn2c(=S)[nH]c(=O)c3[nH]cnc32)c1 — inhibition (Neuropeptide Y receptor type 2 (NPY2R, Homo sapiens, UniProt P49146); ligand displacement, radioligand; 10 µM): < 50%
O=C1C2C3CC(C(Br)C3Br)C2C(=O)N1CC1CCCO1 (centres unmarked) — inhibition (DYRK1A; enzyme activity, inhibitor, ADP detection; 10 µM): 41.5%
Cc1cc(O)c(-c2ccc([C@@H](C)CN(C)C)cc2)c2c1[nH]c(=O)c1sccc12 — inhibition (Microtubule-associated serine/threonine-protein kinase 3 (MAST3, Homo sapiens, UniProt O60307); enzyme activity, inhibitor; 0.1 µM): 2.4%
Brc1cc(Br)c2ccncc2c1Br — inhibition (DYRK1A; enzyme activity, inhibitor, ADP detection; 10 µM): 41.5%
Cc1cc(F)cc2c(CCC(=O)N[C@@H]3C(=O)NC[C@H]3O)c(-c3ccc(F)cc3)[nH]c12 — inhibition (Muscarinic acetylcholine receptor M3 (CHRM3, Homo sapiens, UniProt P20309); cell-free assay; 10 µM): 0%
Clc1ccc(-c2cn[nH]c2)s1 — inhibition (DYRK1A; enzyme activity, inhibitor, ADP detection; 10 µM): 52.5%
C#Cc1cc(-c2cc(Nc3nc(N[C@@H](C)c4ccc(F)cn4)ncc3Cl)n[nH]2)ccc1C=O — inhibition (Homeodomain-interacting protein kinase 2 (HIPK2, Homo sapiens, UniProt Q9H2X6); enzyme activity, inhibitor; 0.2 µM): 40.4%
Nc1cc(-c2ccncc2)cs1 — inhibition (DYRK1A; enzyme activity, inhibitor, ADP detection; 10 µM): 25.6%
N#Cc1ccc(NC(=O)Nc2ccccc2)cc1 — inhibition (PDGFRB; cell-free assay, competition with immobilised ligand; 25 µM): 67%
